Measured values from ChEMBL document CHEMBL4038313, “Expanding the Antiviral Spectrum of 3-Fluoro-2-(phosphonomethoxy)propyl Acyclic Nucleoside Phosphonates: Diamyl Aspartate Amidate Prodrugs” (J Med Chem, 2017).

How the values were obtained:
[1] = Selectivity index, ratio of CC50 for human TZM-bl cells to EC50 for CXCR4-tropic HIV-1 NL4-3 infected in human TZM-bl cells; type: toxicity, cell-based; conditions: read-out: Ratio CC50/EC50
[2] = Cytotoxic activity against HEL cells assessed as alteration of cell morphology after 3 days by microscopic method; type: cell-based; conditions: human
Procedure, shortened: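 HEL cells with compound; MCC is the lowest concentration giving microscopically detectable alteration of cell morphology.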

[3] = Cytotoxicity against human HepG2.2.15 cells assessed as cell viability by tetrazolium dye uptake assay; type: cell-based, HepG2 2.2.15
Procedure, shortened: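 HepG2.2.15 cells (two integrated copies of HBV ayw1 genome) were seeded at 1.5 × 10^4 cells/well in DMEM with 2% FBS, 380 μg/mL G418, glutamine, antibiotics and nonessential amino acids. After 16−24 h, medium with various compound concentrations was added in triplicate and renewed on day 3. After 6 days of treatment, viability was read by MTS uptake and CC50 was calculated.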

[4] = Selectivity index, ratio of CC50 for HepG2.2.15 cells to EC50 for HBV ayw1 infected in human HepG2(2.2.15) cells assessed as reduction in viral replication by measuring extracellular viral DNA copy
Procedure, shortened: (§1)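 HepG2.2.15 cells (two copies of HBV ayw1 genome), 1.5 × 10^4/well in DMEM with 2% FBS and 380 μg/mL G418. After 16–24 h, compound added in triplicate, medium with compound renewed at day 3. Supernatant collected at day 6, Pronase-treated, and extracellular HBV DNA measured by TaqMan qPCR (precore/core) against an HBV DNA standard curve. EC50/EC90 derived; CC50 by MTS uptake.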

Human alphaherpesvirus 3 [5] = test: Antiviral activity against thymidine kinase deficient Varicella-Zoster virus 07-1 infected in HEL cells assessed as inhibition of plaque formation; type: functional, cell-based; conditions: Human alphaherpesvirus 3, 07-1, HEL
Procedure, shortened: (§2)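 HEL fibroblast monolayers inoculated with 100 CCID50 HCMV (AD-169, Davis) or 20 PFU VZV (TK+ Oka, TK− 07-1). Adsorbed 1–2 h, inoculum removed, then incubated with compound dilutions. HCMV cytopathicity or VZV plaques scored once untreated infected controls reached completion. EC50 is 50% reduction. SI is CC50/EC50, and the potency ratio is the ratio of EC50s.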

Human alphaherpesvirus 3 [6] = test: Antiviral activity against thymidine kinase expressing Varicella-Zoster virus Oka strain assessed as inhibition of plaque formation; type: functional; conditions: Human alphaherpesvirus 3, strain Oka vaccine; procedure, shortened: as §2
[7] = test system: Human immunodeficiency virus 1; test: Antiviral activity against CCR5 tropic HIV1 BaL infected in human TZM-bl cells assessed as inhibition of virus-induced cytopathic effect preincubated with cells for 30 mins followed by viral infection measured after 48 hrs in presence of p-24 HIV-1 Ag by luciferase reporter gene assay; type: functional, cell-based; conditions: Human immunodeficiency virus 1, BaL
Procedure, shortened: (§3)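 TZM-bl cells, 1 × 10^4 per well in DMEM with 10% FBS and 10 mM […], incubated 30 min at 37 °C with compound. Then HIV-1 NL4.3 (X4) or BaL (R5) added at 100 pg p24 Ag per well. After 48 h, cells lysed with luciferase substrate. Tat-induced luminescence read after 10 min dark incubation as a measure of replication.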

[8] = Selectivity index, ratio of CC50 for human TZM-bl cells to EC50 for CCR5 tropic HIV1 BaL infected in human TZM-bl cells; type: toxicity, cell-based; conditions: read-out: Ratio CC50/EC50
[9] = Cytotoxicity against human TZM-bl cells assessed as cell viability by tetrazolium dye assay; type: cell-based
[10] = test system: Human immunodeficiency virus 1; test: Antiviral activity against CXCR4-tropic HIV-1 NL4-3 infected in human TZM-bl cells assessed as inhibition of virus-induced cytopathic effect preincubated with cells for 30 mins followed by viral infection measured after 48 hrs in presence of p-24 HIV-1 Ag by luciferase reporter gene assay; type: functional, cell-based; conditions: Human immunodeficiency virus 1, NL4-3, TZM-bl; procedure, shortened: as §3
Hepatitis B virus = test: Antiviral activity against HBV ayw1 infected in human HepG2(2.2.15) cells assessed as reduction in viral replication by measuring extracellular viral DNA copy number after 6 days by real-time qPCR method; type: functional, cell-based; conditions: ayw1, HepG2 2.2.15, 144 h; procedure, shortened: as §1
Human betaherpesvirus 5 [11] = test: Antiviral activity against Human cytomegalovirus AD169 infected in HEL cells assessed as inhibition of virus-induced cytopathic effect; type: functional, cell-based; conditions: Human betaherpesvirus 5, AD169, HEL; procedure, shortened: as §2
Human betaherpesvirus 5 [12] = test: Antiviral activity against HCMV Davis strain infected in HEL cells assessed as inhibition of virus-induced cytopathic effect; type: functional, cell-based; conditions: Human betaherpesvirus 5, Davis; procedure, shortened: as §2
[13] = Cytotoxic activity against HEL cells assessed as reduction in cell proliferation after 3 days by coulter counting method; type: cell-based; conditions: human
Procedure, shortened: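 HEL cells seeded at 5 × 10^3/well, grown 24 h, then given compound for 3 days at 37 °C. Cell number counted by Coulter counter. CC50 is 50% reduction of proliferation relative to untreated controls, read from graphic plots.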

[14] = test system: Human immunodeficiency virus 1; test: (§4) Antiviral activity against CXCR4-tropic HIV-1 NL4-3 infected in human PHA-stimulated PBMC assessed as inhibition of viral replication by measuring reduction in p24 antigen production preincubated with cells for 30 mins followed by viral infection measured on day 10 post infection in presence of IL-2 by ELISA; type: functional; conditions: Human immunodeficiency virus 1, NL4-3
Procedure, shortened: (§5)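 PBMCs stimulated with 2 μg/mL PHA for 3 days at 37 °C, then 5 × 10^5 cells/ml preincubated 30 min at 37 °C with serial compound dilutions plus 2 ng/mL IL-2. Infected with 1500 pg/well HIV-1 BaL or 500 pg/well other isolates. IL-2 re-added on days 3 and 6. Supernatant p24 Ag measured by ELISA at day 10. EC50 is 50% inhibition of replication.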

[15] = Selectivity index, ratio of CC50 for human PHA-stimulated PBMCs to IC50 for CCR5 tropic HIV1 BaL infected in human PHA-stimulated PBMC
[16] = Cytotoxicity against human PHA-stimulated PBMC assessed as cell viability by tetrazolium dye assay; type: cell-based
[17] = Selectivity index, ratio of CC50 for human PHA-stimulated PBMC to IC50 for CXCR4-tropic HIV-1 NL4-3 infected in human PHA-stimulated PBMC
[18] = test system: Human immunodeficiency virus 1; test: as §4, with “CCR5 tropic HIV1 BaL” for “CXCR4-tropic HIV-1 NL4-3”; type: functional; conditions: Human immunodeficiency virus 1, BaL; procedure, shortened: as §5

Structure (SMILES) | selectivity ratio [1] | MCC at 72 h [2] | CC50 [3] | Ratio CC50/EC50 [4] | EC50 (Human alphaherpesvirus 3 [5]) | EC50 (Human alphaherpesvirus 3 [6]) | EC50 [7] | selectivity ratio [8] | CC50 [9] | EC50 [10] | EC50 (Hepatitis B virus) | EC90 (Hepatitis B virus) | EC50 (Human betaherpesvirus 5 [11]) | EC50 (Human betaherpesvirus 5 [12]) | CC50 at 72 h [13] | IC50 [14] | Ratio CC50/IC50 [15] | CC50 [16] | Ratio CC50/IC50 [17] | IC50 [18]
Nc1ccn(C[C@H](CF)OCP(=O)(O)O)c(=O)n1 | > 2 | > 356 µM | > 100 µM | 1 | > 356 µM | > 356 µM | > 100 µM | 1 | > 100 µM | 54.1 µM | > 100 µM | > 100 µM | > 356 µM | > 356 µM |  |  |  |  |  | 
Nc1ccn(C[C@@H](CO)OCP(=O)(O)O)c(=O)n1 [CIDOFOVIR] |  | > 358 µM |  |  |  |  |  |  |  |  |  |  | 2.49 µM | 3.74 µM | > 358 µM |  |  |  |  | 
CCCCCOC(=O)C[C@H](NP(=O)(CO[C@@H](CF)Cn1ccc(N)nc1=O)Oc1ccccc1)C(=O)OCCCCC (stereo partly drawn) | < 1 | 32.6 µM | 33.5 µM | 1 | > 32.6 µM | > 32.6 µM | > 54.2 µM | < 1 | 54.2 µM | > 54.2 µM | 28 µM | 91.5 µM | > 32.6 µM | > 32.6 µM |  |  |  |  |  | 
O=c1[nH]c(=O)n([C@H]2C[C@H](O)[C@@H](CO)O2)cc1/C=C/Br [BRIVUDINE] |  | > 300 µM |  |  | 5.21 µM | 0.055 µM |  |  |  |  |  |  |  |  | > 300 µM |  |  |  |  | 
Nc1nc2c(ncn2COC(CO)CO)c(=O)[nH]1 [GANCICLOVIR] |  | > 391 µM |  |  |  |  |  |  |  |  |  |  |  | 16.5 µM | > 391 µM |  |  |  |  | 
CC(C)OC(=O)[C@H](C)N[P@](=O)(CO[C@H](C)Cn1cnc2c(N)ncnc21)Oc1ccccc1 [TENOFOVIR ALAFENAMIDE] |  |  |  |  |  |  |  |  |  |  |  |  |  |  |  | 0.001 µM | 132 | 1.32 µM | 1320 | 0.01 µM
CCCCCOC(=O)C[C@H](NP(=O)(CO[C@@H](CF)Cn1cc(C)c(=O)[nH]c1=O)Oc1ccccc1)C(=O)OCCCCC (stereo partly drawn) | 1 | 31.9 µM | 34.2 µM | <1 | 12.7 µM | 31.9 µM | > 100 µM | 1 | > 100 µM | > 100 µM | 47 µM | > 100 µM | > 31.9 µM | > 31.9 µM |  |  |  |  |  | 
Nc1ncnc2c1ncn2C[C@H](CF)OCP(=O)(O)O | > 3 | > 328 µM | > 100 µM | >9 | > 328 µM | 172 µM | 30.7 µM | > 3 | > 100 µM | 29.2 µM | 11.2 µM | > 100 µM | > 328 µM | > 328 µM |  | 4.04 µM | 8 | 93.9 µM | 23 | 11.9 µM
CCCCCOC(=O)C[C@H](NP(=O)(CO[C@H](CF)Cn1ccc(N)nc1=O)Oc1ccccc1)C(=O)OCCCCC (stereo partly drawn) | < 1 | 163 µM | 46.3 µM | 1 | 1.32 µM | 3.15 µM | > 69 µM | < 1 | 69 µM | > 69 µM | 41.9 µM | > 100 µM | 0.76 µM | 2.02 µM | 74.7 µM |  |  |  |  | 
Nc1nc2c(ncn2COCCO)c(=O)[nH]1 [ACYCLOVIR] |  | > 444 µM |  |  | 20.7 µM | 3.02 µM |  |  |  |  |  |  |  |  | > 444 µM |  |  |  |  | 
Nc1ccn(C[C@@H](CF)OCP(=O)(O)O)c(=O)n1 | > 2 | > 356 µM | > 100 µM | 1 | 71.1 µM | 71.1 µM | 68.5 µM | > 1 | > 100 µM | 41.9 µM | > 100 µM | > 100 µM | 143 µM | 27.1 µM | > 356 µM |  |  |  |  | 
Cc1cn(C[C@@H](CF)OCP(=O)(O)O)c(=O)[nH]c1=O | > 2 | > 338 µM | > 100 µM | 1 | 338 µM | > 338 µM | > 100 µM | 1 | > 100 µM | 56.8 µM | > 100 µM | > 100 µM | > 338 µM | > 338 µM |  |  |  |  |  | 
Nc1nc(O)c2ncn(C[C@H](CF)OCP(=O)(O)O)c2n1 | > 22 | > 311 µM | > 100 µM | >204 | 62.3 µM | 62.3 µM | 6.65 µM | > 15 | > 100 µM | 4.57 µM | 0.49 µM | 82.5 µM | 139 µM | 62.3 µM |  | 1.42 µM | 14.5 | 93.1 µM | 66 | 6.41 µM
Nc1nc(O)c2ncn(C[C@@H](CF)OCP(=O)(O)O)c2n1 | > 21 | > 311 µM | > 100 µM | >169 | 12.5 µM | 15.5 µM | 3.79 µM | > 26 | > 100 µM | 4.81 µM | 0.59 µM | 42.7 µM | 127 µM | 57 µM | 65.4 µM | 0.28 µM | 32 | 36.4 µM | 130 | 1.14 µM
CCCCCOC(=O)C[C@H](NP(=O)(CO[C@@H](CF)Cn1cnc2c(N)ncnc21)Oc1ccccc1)C(=O)OCCCCC (stereo partly drawn) | 269 | 157 µM | 33 µM | 31 | 8.24 µM | 3.81 µM | 0.11 µM | 342 | 37.6 µM | 0.14 µM | 1.06 µM | 16.9 µM | > 31.4 µM | > 31.4 µM | 7.47 µM | 0.026 µM | 109 | 36.1 µM | >1388 | 0.33 µM
Cc1cn(C[C@H](CF)OCP(=O)(O)O)c(=O)[nH]c1=O | > 2 | > 338 µM | > 100 µM | 1 | > 338 µM | > 338 µM | > 100 µM | 1 | > 100 µM | 54.8 µM | > 100 µM | > 100 µM | > 338 µM | > 338 µM |  |  |  |  |  | 
